Experimental data from ChEMBL document CHEMBL3286368, “Delayed and Prolonged Histone Hyperacetylation with a Selective HDAC1/HDAC2 Inhibitor” (ACS Med Chem Lett, 2014).

What was measured:
[1] = Cmax in CD1 nu/nu mouse xenografted with human HCT116 cells at 50 mg/kg, po qd for 3 weeks; assay type: ADME, organism-based, HCT-116; design: dose 50 mg/kg, route oral; details: in vivo
Method in brief: (§1)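 HCT116 cells (5 × 10^6 per mouse) injected subcutaneously into the right flank of CD1 nu/nu mice. Once tumors reached ~325 mm3, mice were randomized into groups of 12 and dosed orally for 21 days, once daily (qd) or biweekly (biw). Vehicle was 40% v/v PEG-400 plus 25% w/v HPβCD at 20 μL/g.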

[2] = Cmax in CD1 nu/nu mouse xenografted with human HCT116 cells at 100 mg/kg, po qd for 3 weeks; assay type: ADME, organism-based, HCT-116; design: dose 100 mg/kg, route oral; details: in vivo; method in brief: as §1
[3] = Cmax in CD1 nu/nu mouse xenografted with human HCT116 cells at 150 mg/kg, po qd for 3 weeks; assay type: ADME, organism-based, HCT-116; design: dose 150 mg/kg, route oral; details: in vivo; method in brief: as §1
[4] = Cmax in CD1 nu/nu mouse xenografted with human HCT116 cells at 875 mg/kg, po administered biweekly for 3 weeks; assay type: ADME, organism-based, HCT-116; design: dose 875 mg/kg, route oral; details: in vivo; method in brief: as §1
[5] = AUC (0 to 24 hrs) in CD1 nu/nu mouse xenografted with human HCT116 cells at 50 mg/kg, po qd for 3 weeks; assay type: ADME, organism-based, HCT-116; design: time < 24 hr, dose 50 mg/kg, route oral; details: in vivo
Method in brief: (§2)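 HCT116 cells (5 × 10^6/mouse) injected sc into right flank of CD1 nu/nu mice; at ~325 mm3 tumors, randomized into groups of 12. Oral dosing 21 days, once daily or biweekly, in 40% v/v PEG-400 and 25% w/v HPβCD at 20 μL/g. […] Tumor size by caliper.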

[6] = AUC (0 to 24 hrs) in CD1 nu/nu mouse xenografted with human HCT116 cells at 100 mg/kg, po qd for 3 weeks; assay type: ADME, organism-based, HCT-116; design: time < 24 hr, dose 100 mg/kg, route oral; details: in vivo; method in brief: as §2
[7] = AUC (0 to 24 hrs) in CD1 nu/nu mouse xenografted with human HCT116 cells at 350 mg/kg, po administered biweekly for 3 weeks; assay type: ADME, organism-based, HCT-116; design: time < 24 hr, dose 350 mg/kg, route oral; details: in vivo; method in brief: as §2
[8] = AUC (0 to 24 hrs) in CD1 nu/nu mouse xenografted with human HCT116 cells at 525 mg/kg, po administered biweekly for 3 weeks; assay type: ADME, organism-based, HCT-116; design: time < 24 hr, dose 525 mg/kg, route oral; details: in vivo; method in brief: as §2
[9] = AUC (0 to 24 hrs) in CD1 nu/nu mouse xenografted with human HCT116 cells at 875 mg/kg, po administered biweekly for 3 weeks; assay type: ADME, organism-based, HCT-116; design: time < 24 hr, dose 875 mg/kg, route oral; details: in vivo; method in brief: as §2
Mus musculus [10] = test: Unbound Cmin in 3 week po dosed CD1 nu/nu mouse xenografted with human HCT116 cells after 24 hrs; assay type: ADME, organism-based, HCT-116; details: in vivo
[11] = Half life in CD-1 mouse at 5 mg/kg, iv; assay type: ADME, organism-based; design: dose 5 mg/kg, route intravenous; details: in vivo
Method in brief: (§3)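 Intravenous dosing at 5 (mouse), 2 (rat), 0.5 (dog) and 0.5 (monkey) mg/kg. Plasma clearance, steady-state volume of distribution and half-life derived from the plasma profile.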

[12] = Oral bioavailability in CD-1 mouse at 10 mg/kg; assay type: ADME, organism-based; details: in vivo
[13] = Half life in Sprague-Dawley rat at 2 mg/kg, iv; assay type: ADME, organism-based; design: dose 2 mg/kg, route intravenous; details: in vivo; method in brief: as §3
[14] = Oral bioavailability in Sprague-Dawley rat at 4 mg/kg; assay type: ADME, organism-based; details: in vivo
[15] = Plasma protein binding in Sprague-Dawley rat at 2 uM; assay type: ADME, cell-free; details: read-out: PPB (converted)
Method in brief: (§4)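 Plasma protein binding measured in mouse, rat, dog and monkey plasma at 2 μM compound.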

[16] = Plasma clearance in beagle dog at 0.5 mg/kg, iv; assay type: ADME, organism-based, Canis lupus familiaris; design: dose 0.5 mg/kg, route intravenous; method in brief: as §3
[17] = Half life in beagle dog at 0.5 mg/kg, iv; assay type: ADME, organism-based, Canis lupus familiaris; design: dose 0.5 mg/kg, route intravenous; details: in vivo; method in brief: as §3
Canis familiaris = test: Dose normalized AUC in beagle dog at 1 mg/kg, po; assay type: ADME, organism-based, Canis lupus familiaris; design: dose 1 mg/kg, route oral; details: in vivo
[18] = Plasma protein binding in beagle dog at 2 uM; assay type: ADME, cell-free, Canis lupus familiaris; details: read-out: PPB (converted); method in brief: as §4
[19] = Half life in rhesus monkey at 0.5 mg/kg, iv; assay type: ADME, organism-based, Macaca mulatta; design: dose 0.5 mg/kg, route intravenous; details: in vivo; method in brief: as §3
[20] = Plasma protein binding in rhesus monkey at 2 uM; assay type: ADME, cell-free, Macaca mulatta; details: read-out: PPB (converted); method in brief: as §4
[21] = Drug metabolism in human hepatocytes assessed as glucuronide conjugate level; assay type: ADME, cell-based, Hepatocyte
[22] = Drug metabolism in human hepatocytes assessed as carboxylic acid level; assay type: ADME, cell-based, Hepatocyte
[23] = Drug metabolism in human hepatocytes assessed as oxidation of piperidine ring; assay type: ADME, cell-based, Hepatocyte
[24] = Drug metabolism in human hepatocytes assessed as glucose conjugate level; assay type: ADME, cell-based, Hepatocyte
Mus musculus [25] = test: Inhibition of HDAC in CD1 nu/nu mouse tumor xenografted with human HCT116 cells assessed as plasma drug level causing increase in H2BK5 acetylation at 67 mg/kg, po tid after 24 hrs by ELISA; assay type: functional, HCT-116
Mus musculus [26] = test: Inhibition of HDAC in CD1 nu/nu mouse tumor xenografted with human HCT116 cells assessed as plasma drug level causing increase in H2BK5 acetylation at 67 mg/kg, po tid after 72 hrs by ELISA; assay type: functional, HCT-116
Mus musculus [27] = test: Inhibition of HDAC in CD1 nu/nu mouse tumor xenografted with human HCT116 cells assessed as plasma drug level causing increase in H2BK5 acetylation at 100 mg/kg, po bid after 1 hr by ELISA; assay type: functional, HCT-116
Mus musculus [28] = test: Inhibition of HDAC in CD1 nu/nu mouse tumor xenografted with human HCT116 cells assessed as plasma drug level causing increase in H2BK5 acetylation at 100 mg/kg, po bid after 8 hrs by ELISA; assay type: functional, HCT-116
Mus musculus [29] = test: Inhibition of HDAC in CD1 nu/nu mouse tumor xenografted with human HCT116 cells assessed as plasma drug level causing increase in H2BK5 acetylation at 100 mg/kg, po bid after 24 hrs by ELISA; assay type: functional, HCT-116
Mus musculus [30] = test: Inhibition of HDAC in CD1 nu/nu mouse tumor xenografted with human HCT116 cells assessed as plasma drug level causing increase in H2BK5 acetylation at 100 mg/kg, po bid after 48 hrs by ELISA; assay type: functional, HCT-116
Mus musculus [31] = test: Inhibition of HDAC in CD1 nu/nu mouse tumor xenografted with human HCT116 cells assessed as plasma drug level causing increase in H2BK5 acetylation at 100 mg/kg, po bid after 72 hrs by ELISA; assay type: functional, HCT-116
Mus musculus [32] = test: Inhibition of HDAC in CD1 nu/nu mouse tumor xenografted with human HCT116 cells assessed as plasma drug level causing increase in H2BK5 acetylation at 200 mg/kg, po qd after 1 hr by ELISA; assay type: functional, HCT-116
Mus musculus [33] = test: Inhibition of HDAC in CD1 nu/nu mouse tumor xenografted with human HCT116 cells assessed as plasma drug level causing increase in H2BK5 acetylation at 200 mg/kg, po qd after 8 hrs by ELISA; assay type: functional, HCT-116
Mus musculus [34] = test: Inhibition of HDAC in CD1 nu/nu mouse tumor xenografted with human HCT116 cells assessed as plasma drug level causing increase in H2BK5 acetylation at 200 mg/kg, po qd after 72 hrs by ELISA; assay type: functional, HCT-116
[35] = Volume of distribution at steady state in Sprague-Dawley rat at 2 mg/kg, iv; assay type: ADME, organism-based; design: dose 2 mg/kg, route intravenous; details: in vivo, read-out: Vdss; method in brief: as §3
[36] = Plasma clearance in Sprague-Dawley rat at 2 mg/kg, iv; assay type: ADME, organism-based; design: dose 2 mg/kg, route intravenous; method in brief: as §3
in vivo [37] = details: CD1 nu/nu, mouse, po, 50 mg/kg
in vivo [38] = details: CD1 nu/nu, mouse, po, 100 mg/kg
in vivo [39] = details: CD1 nu/nu, mouse, po, 200 mg/kg

Cmax [1]: 3.5 µM | Cmax [2]: 6.9 µM | Cmax [3]: 16.6 µM | Cmax [4]: 56.4 µM | AUC at 24 h [5]: 40 µM·h | AUC at 24 h [6]: 110 µM·h | AUC at 24 h [7]: 566 µM·h | AUC at 24 h [8]: 808 µM·h | AUC at 24 h [9]: 1220 µM·h | fCmin (Mus musculus [10]): 48 nM | half-life [11]: 2 h | bioavailability [12]: 82% | half-life [13]: 4.2 h | bioavailability [14]: 28% | fraction unbound at 2 µM [15]: 0.002 | clearance [16]: 22 mL/min/kg | half-life [17]: 1.4 h | AUC/dose (Canis familiaris): 0.3 µM·kg·h/mg | fraction unbound at 2 µM [18]: 0.024 | half-life [19]: 7.1 h | fraction unbound at 2 µM [20]: 0.016 | Drug metabolism [21]: metabolite_notdetected | Drug metabolism [22]: metabolite_notdetected | Drug metabolism [23]: metabolite_notdetected | Drug metabolism [24]: metabolite_notdetected | Vd [35]: 0.7 L/kg | clearance [36]: 3.6 mL/min/kg | concentration at 24 h (in vivo [37]): 0.9 µM | concentration at 24 h (in vivo [38]): 0.5 µM | concentration at 24 h (in vivo [39]): 5 µM
Compound: Nc1ccc(-c2cccs2)cc1NC(=O)c1ccc(N2CCC3(CC2)CNC(=O)O3)nc1
INH (Mus musculus [25]): 1.5 µM | INH (Mus musculus [26]): 0.3 µM | INH (Mus musculus [27]): 14.3 µM | INH (Mus musculus [28]): 9.9 µM | INH (Mus musculus [29]): 0.4 µM | INH (Mus musculus [30]): 0.3 µM | INH (Mus musculus [31]): 0.2 µM | INH (Mus musculus [32]): 11.9 µM | INH (Mus musculus [33]): 9.5 µM | INH (Mus musculus [34]): 0.3 µM
